Experimental data: article PMC7574157 (Investigational new drugs, 2016)

Tests used:
patients [1] = details: cited from earlier work
Population PK analysis = type: in vivo, human
In short: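 Oral dosing; patients fasted 1 h before and 2 h after. Sparse plasma samples were taken pre-dose and 1–3 h post-dose on days 29, 43 and 99, with richer sampling on the intermittent schedule. Two-compartment model with first-order absorption and elimination, fitted by first-order conditional estimation with interaction. It estimated clearance, intercompartment clearance, central/peripheral volumes, absorption rate, inter-subject variability and residual error, and explored covariates.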

patients [2] = details: cited from earlier work; remark: listed apart in the source
[3] = GSK458 as mono-therapy, estimate (SD)

In the case of `CC(=O)Nc1cccc(-n2c(=O)n(C3CC3)c(=O)c3c(Nc4ccc(I)cc4F)n(C)c(=O)c(C)c32)c1` [trametinib], the “Most frequently reported treatment-related toxicities, single agent” value (patients [1]) is listed as “rash or acneiform dermatitis, diarrhea, fatigue, nausea, and vomiting”, the Plasma half-life (patients [1]; no reference given) is listed as “five days” and the “Recommended phase II dose (RP2D), single agent” value (patients [1]; once daily) is listed as 2 mg.
For `COc1ncc(-c2ccc3nccc(-c4ccnnc4)c3c2)cc1NS(=O)(=O)c1ccc(F)cc1F` [GSK458], the “Clearance, CL/F” value (Population PK analysis; [3]) was 3.88 (1.9) L/h, the “Volume of central compartment Vc/F” value (Population PK analysis; [3]) was 17.81 (17.4) L and the “Volume of peripheral compartment Vp/F” value (Population PK analysis; [3]) was 54.67 (48.7) L. The Vd (Population PK analysis; human, in vivo, oral) was 8.95 L, the clearance (Population PK analysis; human, in vivo, oral) was 54.2 mL/min and the “PK of GSK458 alone versus in combination with trametinib (post hoc estimates)” value (Population PK analysis; in vivo) was “No significant difference was observed”. The Inter-compartment clearance (Population PK analysis; population PK model of GSK458) was 2.71 L/h, the “Inter-individual variability on central volume” value (Population PK analysis; population PK model of GSK458) was roughly 97% and the “Inter-individual variability on clearance” value (Population PK analysis; population PK model of GSK458) was “approximately 53%”. For the same compound, the “Peripheral volume of distribution” value (Population PK analysis; population PK model of GSK458) was 38.4 L, the “Most frequently reported treatment-related adverse events, single agent” value (patients [2]) was “diarrhea, fatigue, nausea, decreased appetite, vomiting, and hyerpglycemia” and the “Maximum tolerated dose (MTD), single agent” value (patients [2]; once daily) was 2.5 mg.
